# Compound activity (PubChem)
# PG9 Ab binder = binds the HIV-1 gp120 antibody PG9 | TR-FRET gp120-PG9 antibody binding | inhibition, % at 6.7 µM | 360,000 tested, 0.43% active; in the data active = inhibition above about 8.5%
# NR2E3 ag-1 = human photoreceptor-specific nuclear receptor agonism | AID 602229 | CHO-S Gal4-NCOR/VP16-NR2E3 two-hybrid, luciferase | inhibition of corepressor binding, % at 3.98 µM | 360,000 tested, 0.35% active;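 active = inhibition above the mean of all tested compounds plus 3 SD, cut at about 70% in these data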;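 note: higher means lower luciferase signal from less NR2E3 corepressor binding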
# Target sequence (Q9Y5X4 whole entry, looked up, the tested form may be a part): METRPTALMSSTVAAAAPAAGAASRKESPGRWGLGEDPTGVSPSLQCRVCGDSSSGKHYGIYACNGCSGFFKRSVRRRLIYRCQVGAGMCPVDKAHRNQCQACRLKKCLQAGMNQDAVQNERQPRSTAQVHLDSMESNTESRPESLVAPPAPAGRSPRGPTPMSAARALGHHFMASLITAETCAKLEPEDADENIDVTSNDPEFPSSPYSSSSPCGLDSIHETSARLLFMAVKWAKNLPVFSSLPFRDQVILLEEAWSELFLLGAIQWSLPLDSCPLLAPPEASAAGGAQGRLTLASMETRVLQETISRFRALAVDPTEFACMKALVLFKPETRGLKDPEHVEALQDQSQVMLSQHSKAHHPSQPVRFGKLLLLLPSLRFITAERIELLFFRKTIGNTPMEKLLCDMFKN
# Rev-erbA mod = modulates human Rev-erb alpha binding to DNA | AID 1259318 | 370,000 tested, 0.79% active | Rev-erbα–FITC-DNA binding, fluorescence polarization, 90 min | activity, % at 10 µM | P20393;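 active = activity above about 14%, limit read from the data; passing the limit was not always enough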
# NR2E3 ag-2 = agonists of human nuclear receptor NR2E3; Q9Y5X4; GST-NR2E3/biotin-RetCOR TR-FRET, 1536-well; inhibition of corepressor binding, % at 4.78 µM; 320,000 tested, 0.12% active;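 active = percent inhibition above the cutoff of mean plus 3 SD of all tested compounds, set per screening campaign, cut at about 20% in these data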
#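 Material: NR2E3–RetCOR corepressor complex / Incubation: Compound–protein incubation for 5 h at 4 °C / Dosing: compound at 4.8 µM, single dose / Detection: time-resolved FRET / Benchmarks: high control biotin, low control 0.6% DMSO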
# rCAG RNA binder = r(CAG) repeat RNA binding. TO-PRO-1 dye displacement fluorescence. inhibition, % at 3 µM. 370,000 tested, 1.3% active. AID 651821;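 active = inhibition above the plate cutoff, the mean of all test compounds on that plate plus 3 SD, cut at about 35% in these data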;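 note: higher means more dye released from RNA so lower well fluorescence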
# Rev-erbA confirm = confirmation of modulators of human Rev-erb alpha DNA binding. AID 1259319. shares compounds with Rev-erbA mod. Rev-erb alpha FITC-DNA binding, fluorescence polarization, 90 min. activation, % at 25 µM. 3,000 tested, 61% active;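 active = activation at or above a set limit, or at least 3 SD above the negative control mean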
# RORg counter = affects RORgamma DNA binding in a Rev-erb alpha counter-screen. purified RORgamma protein-FITC-DNA binding, fluorescence polarization. AID 1259320. 910 tested, 8% active. shares compounds with Rev-erbA mod. IC50, µM;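 active = Compounds whose fitted half-maximal concentration for disrupting protein-DNA binding is below 10 micromolar; the record names Rev-erb in its text, so the target is in doubt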
# Numbers stand for hits; – = inactive; · = no result given. Hits are enriched below; roughly 2.6% of the tested compounds scored in any of these assays.
SMILES,PG9 Ab binder,NR2E3 ag-1,Rev-erbA mod,NR2E3 ag-2,rCAG RNA binder,Rev-erbA confirm,others
Nn1c(SCc2ccc(Br)cc2)nnc1-c1n[nH]c2c1CCC2,·,·,–,·,–,·,
CC(C)C[C@@H]1COc2cccc(NCCO)c2S(=O)(=O)N1,–,·,–,·,–,·,
O=C(c1ccc(Cl)cc1)c1cnc(Nc2ccccc2Cl)s1,–,–,35,–,–,–,
N#Cc1c(C(F)(F)F)cc(-c2ccco2)nc1SCc1ccncc1,–,–,–,–,–,·,
O=C(Nc1cccnc1)c1ccc(N2CCCC2)c([N+](=O)[O-])c1,–,–,–,–,–,·,
CCCCOC(=O)Nc1ccc(S(=O)(=O)Nc2nc(C)cc(C)n2)cc1,–,–,–,–,–,·,
CNc1oc(-c2ccc(F)cc2)nc1S(=O)(=O)c1ccccc1,–,–,34,–,–,–,
CCOC(=O)[C@]12CCCC=C1N(CCCOC)C(=O)[C@@H]2CC(=O)N1CCSCC1,·,·,–,·,–,·,
CCOC(=O)C1CSCCS(=O)(=O)N1Cc1ccccc1F (stereo not given),–,·,–,·,–,·,
CN(CCc1ccccc1)C(=O)c1cc2ccccn2n1,·,·,–,·,–,·,
COc1ccc(OC)c(NC(=O)C2CCN(c3cc(-c4ccccc4)nc4ncnn34)CC2)c1,–,–,35,–,–,–,
Cn1cc(SCC(=O)NCC2CCCO2)c2ccccc21 (stereo not given),–,–,30,–,–,–,
O=C(CCCOc1ccc(Cl)cc1Cl)NNC(=O)c1ccc(NC(=O)c2ccccc2)cc1,–,–,74,–,–,99,RORg counter=–
CN(CC(=O)Nc1cccc(F)c1)C(=O)CCc1nc2sc3c(c2c(=O)[nH]1)CCCC3,–,–,20,–,–,–,
O=C(CSc1nc2nc3c(cc2c(=O)n1-c1ccccc1)CCCC3)Nc1cccc2ccccc12,–,–,–,–,–,·,
N#Cc1cc2ccccc2nc1SCC(=O)Nc1ccc(S(=O)(=O)N2CCCC2)cc1,–,–,30,–,–,24,
Cc1ccc(Cc2c(-c3ccccc3)nc3c(C)cc(Br)cn23)cc1,–,–,–,·,–,·,
CC(N=C1NS(=O)(=O)c2ccccc21)C(=O)NCc1ccncc1 (stereo not given),–,–,–,·,–,·,
Cn1c(SCC(=O)NCC2CCCO2)ncc(C(=O)Nc2ccc(Cl)cc2)c1=O (stereo not given),–,–,24,–,–,–,
NC(=O)c1c(NC(=O)c2ccccc2)sc2c1CCC2,–,–,–,–,–,·,
O=C(/C=C/c1ccc(F)cc1)c1cc(Br)ccc1O,–,–,–,–,–,·,
COc1ccccc1Cc1c(-c2cccc(Br)c2)nc2ccc(C)cn12,–,·,–,·,–,·,
CC(C)C(NS(=O)(=O)c1ccccc1)C(=O)N1CCCC1 (stereo not given),–,–,–,–,–,·,
Nc1ccc(-c2cnc(N)c(C(=O)c3cccnc3)n2)cn1,·,–,·,·,·,·,
O=C(NCc1ccccc1)C1C(c2ccc3c(c2)OCO3)=Nc2ccccc2N1C(=O)c1cccc2ccccc12 (stereo not given),–,·,16,·,–,–,
SMILES,PG9 Ab binder,NR2E3 ag-1,Rev-erbA mod,NR2E3 ag-2,rCAG RNA binder,Rev-erbA confirm,others
CCN(CC)c1ccc2cc(C=O)c(=O)oc2c1,–,–,90,–,–,74,RORg counter=–
Clc1ccc(Oc2ncnc3oc(-c4ccccc4)cc23)cc1,–,–,37,–,–,18,
C[C@@H]1CN([C@H](C)CO)C(=O)CCCn2nncc2CO[C@H]1CN(C)S(C)(=O)=O,–,–,–,·,–,·,
C=CCc1cccc(C2Nc3ccccc3C(=O)N2O)c1O (stereo not given),–,–,60,–,–,32,RORg counter=–
Cc1nc(-c2ccccc2)nc2[nH]c(-c3ccccc3)cc(=O)c12,–,–,90,–,–,81,RORg counter=–
COc1ccc(CNC(=O)C(C#N)c2nc3ccccc3nc2N2CCCC2)cc1 (stereo not given),–,–,41.9,–,–,23.0,
CCCN1CCCc2ccccc21,–,–,–,–,–,·,
Cc1nc(SCC(=O)Nc2ccc(C)c(F)c2)c2oc3ccccc3c2n1,–,–,779,–,–,682,
CCN(CC)c1ccc2cc(C(N)=O)c(=N)oc2c1,–,–,55,–,–,24,
COc1cc2c3nnc(-c4ccc(F)cc4)c-3cn(Cc3ccccc3F)c2cc1OC,–,–,21.5,·,–,39.1,RORg counter=–
COc1ccc(C(=O)CSc2cc(C)nc(SCC(=O)c3ccc(C)cc3)n2)cc1,–,–,27,–,–,–,
Cc1ccc(S(=O)(=O)c2nnn3c2nc(N2CCN(c4ccccn4)CC2)c2ccccc23)cc1C,–,–,72,–,–,62,RORg counter=–
CCCN(CCC)c1cc(=O)nc2ccccn12,–,·,–,·,–,·,
N#Cc1c(C(F)(F)F)cc(-c2ccc(F)cc2)[nH]c1=O,–,–,–,–,–,·,
O=C(CSc1nnc(-c2cccs2)o1)c1ccc2c(c1)OCO2,·,·,115,·,–,134,RORg counter=–
CC(=O)NS(=O)(=O)c1ccc(Nc2ccc([N+](=O)[O-])c3nonc23)cc1,–,–,26.1,–,–,20.9,
CCn1c(=O)cc(SCC(=O)Nc2ccc(Cl)cc2)c2ccccc21,–,–,138,–,–,90,RORg counter=–
CC(=O)OCC(=O)[C@@]12OC3(CCCC3)O[C@@H]1CC1C3CCC4=CC(=O)C=C[C@]4(C)[C@@]3(F)[C@@H](O)C[C@@]12C (stereo not given in full),·,·,–,·,·,·,
O=C1N/C(=C\c2ccc(N3CCOCC3)c(F)c2)C(=O)N1Cc1ccccc1,–,–,28,–,–,–,
Cn1cc(Cl)c(C(=O)Nc2nc3ccc(Cl)cc3s2)n1,–,–,83,–,–,25,
COc1ccc(C(=O)Nc2nnc(-c3ccc(F)cc3)s2)c(OC)c1,–,–,25,·,–,–,
COc1ccc(CN2C(=O)c3cccc4cccc(c34)C2=O)cc1,–,–,23.3,–,–,15.3,
CCN1CCCCC(NC(=O)c2ccc(F)cc2)C1=O (stereo not given),·,·,–,·,–,·,
O=C(CSc1nnc(-c2ccc(Cl)cc2)n1-c1ccccc1)Nc1ccc(Oc2ccccc2)cc1,·,·,22,·,–,–,
N#Cc1cccc(NC(=O)COC(=O)c2ccccc2Sc2ccccc2C#N)c1,–,–,37,–,–,21,
CC(=O)Nc1ccc2ccc3cccc4ccc1c2c34,–,–,33,–,–,28,
